Test results from article PMC11951139 (Journal of Agricultural and Food Chemistry, 2025).
“Also recorded” adds a separate entry of the source.

What was measured:
DmATG8a = DmATG8a (Drosophila melanogaster, UniProt Q9W2S2); assay: Microscale thermophoresis; assay type: binding; details: for Kd: Kd value (binding affinity with DmATG8a), MST, fluorescently labeled DmATG8a
Outline: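 Wild-type DmATG8a expressed from pET-32a in E. coli BL21(DE3), induced with 1 mM IPTG at 20 °C for 16 h. Purified by His-tag affinity, TEV tag removal and size exclusion in 20 mM Tris-HCl, 300 mM NaCl, pH 7.5. Protein labelled with RED-NHS dye. Test compounds and tryptophan run as 16-point dilutions from 0.06 to 2000 μM, 5 min in the dark, then MST on a Monolith NT.115.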

[1] = test system: D. melanogaster adult flies; assay: Insecticidal activity, combined gastric poisoning and contact method; assay type: in vivo, Drosophila melanogaster; details: for insecticidal activity: 500 μg/mL, adult flies, mortality after 24 h
Outline: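 Adult fruit flies, about twenty 2-day-old per dish. Apple slices soaked 1 min in test solution, then placed in the Petri dish, combining ingestion and contact exposure. Triplicate per treatment, with water as negative and avermectin as positive control. Held at 24 ± 1 °C, 75 ± 5% RH, 16 h light:8 h dark. Mortality scored at 24 h by gently touching insects with a brush.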

DmATG8a^K48A = assay: MST binding to the DmATG8a K48A mutant; parameters: species or system Drosophila melanogaster; details: 25 °C
Outline: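 K48A point mutant of DmATG8a made by site-directed mutagenesis in pET-32a. Expressed and purified as for wild type: E. coli BL21(DE3), His-tag affinity, TEV cleavage, desalting. Binding of the test indole assessed by microscale thermophoresis with fluorescently labelled protein.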

DmATG8a, sequence (Q9W2S2 1-121): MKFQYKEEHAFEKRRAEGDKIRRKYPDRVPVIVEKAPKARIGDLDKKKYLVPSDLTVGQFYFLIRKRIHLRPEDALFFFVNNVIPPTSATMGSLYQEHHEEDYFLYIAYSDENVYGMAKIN

Row | Structure (SMILES) | fold lower Kd than tryptophan (DmATG8a; Kd of 6-fluoroindole versus Kd of tryptophan) | Kd (DmATG8a) [µM] | insecticidal activity [1] [%] | LC50 ([1]; Drosophila melanogaster, 24 h) [µg/mL] | binding to DmATG8a^K48A (DmATG8a^K48A) | mortality at 15 µg/mL ([1]; Drosophila melanogaster, 24 h) [%]
1 | Fc1ccc2cc[nH]c2c1 [6-fluoroindole] | approximately 19 fold | 3.54 | 100 | 169 | no affinity; also recorded: no binding | 
2 | CC[C@H](C)[C@H]1O[C@]2(C=C[C@@H]1C)C[C@@H]1C[C@@H](C/C=C(\C)[C@@H](O[C@H]3C[C@H](OC)[C@@H](O[C@H]4C[C@H](OC)[C@@H](O)[C@H](C)O4)[C@H](C)O3)[C@@H](C)/C=C/C=C3\CO[C@@H]4[C@H](O)C(C)=C[C@@H](C(=O)O1)[C@]34O)O2 [avermectin] |  |  | 100 | 30.5 |  | 33
3 | N[C@@H](Cc1c[nH]c2ccccc12)C(=O)O [tryptophan, reference compound] |  | 67 |  |  |  | 
